{"source": "ChEMBL document CHEMBL5360580", "about": "(Eur J Med Chem, 2023)", "key": {"[1]": {"test_system": "SARS-CoV-2", "assay": "Antiviral activity against SARS-CoV-2 infected in African green monkey Vero E6 cells assessed as inhibition of viral replication at 1 uM incubated for 24 hrs by IFA assay relative to control", "format": "functional", "details": "Severe acute respiratory syndrome coronavirus 2, Vero C1008"}, "[2]": {"assay": "Prodrug conversion in ICR mouse plasma assessed as half life of compound 5-chloro-4-fluoro-2-hydroxy-N-(4-(trifluoromethoxy)phenyl)benzamide at 30 mg/kg, po and 2.5 mg/kg, iv measured upto 24 hrs by LC-MS/MS analysis", "format": "ADME, organism-based", "details": "in vivo", "method_in_brief": "(§1)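 Prodrugs were given to fasted ICR (CD-1) mice (N = 3) in DMSO/0.5% HMPC (5/95), at 30 mg/kg po or 2.5 mg/kg iv. Serum from femoral-vein blood taken 0.25–24 h was analysed by LC-MS/MS for the released parent compound, with mole correction applied to the parameters.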"}, "[3]": {"assay": "Prodrug conversion in ICR mouse plasma assessed as Cmax of compound 5-chloro-4-fluoro-2-hydroxy-N-(4-(trifluoromethoxy)phenyl)benzamide at 30 mg/kg, po and 2.5 mg/kg, iv measured upto 24 hrs by LC-MS/MS analysis", "format": "ADME, organism-based", "set-up": "time < 24 hrs, dose 30 mg/kg, route po", "details": "in vivo", "method_in_brief": "as §1"}, "[4]": {"assay": "Prodrug conversion in ICR mouse plasma assessed as oral bioavailability of compound 5-chloro-4-fluoro-2-hydroxy-N-(4-(trifluoromethoxy)phenyl)benzamide at 30 mg/kg measured upto 24 hrs by LC-MS/MS analysis", "format": "ADME, organism-based", "details": "in vivo", "method_in_brief": "as §1"}, "[5]": {"assay": "Prodrug conversion in ICR mouse plasma assessed as Observed AUC (0 to infinity) of compound 5-chloro-4-fluoro-2-hydroxy-N-(4-(trifluoromethoxy)phenyl)benzamide at 30 mg/kg, po and 2.5 mg/kg, iv measured upto 24 hrs by LC-MS/MS analysis", "format": "ADME, organism-based", "set-up": "time < 24 hrs, dose 30 mg/kg, route po", "details": "in vivo", "method_in_brief": "as §1"}, "[6]": {"assay": "Prodrug conversion in ICR mouse plasma assessed as Observed MRT (0 to infinity) of compound 5-chloro-4-fluoro-2-hydroxy-N-(4-(trifluoromethoxy)phenyl)benzamide at 30 mg/kg, po and 2.5 mg/kg, iv measured upto 24 hrs by LC-MS/MS analysis", "format": "ADME, organism-based", "details": "in vivo", "method_in_brief": "as §1"}, "[7]": {"assay": "Aqueous solubility of compound at 0.5 mg/mL in presence of acetonitrile by HPLC analysis", "format": "physicochemical", "details": "buffer", "method_in_brief": "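Compound was suspended in water, vortexed vigorously and filtered through a 0.22 μm membrane. The filtrate was diluted 2-fold with 80% acetonitrile and analysed by reversed-phase amide HPLC. Concentration was read against a standard curve prepared from a 0.5 mg/mL solution in 80% acetonitrile. Single determination.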"}, "[8]": {"assay": "Prodrug conversion in ICR mouse plasma assessed as AUClast of compound 5-chloro-4-fluoro-2-hydroxy-N-(4-(trifluoromethoxy)phenyl)benzamide at 30 mg/kg, po and 2.5 mg/kg, iv measured upto 24 hrs by LC-MS/MS analysis", "format": "ADME, organism-based", "set-up": "dose 30 mg/kg, time < 24 hrs, route po", "details": "in vivo", "method_in_brief": "as §1"}, "[9]": {"assay": "Selectivity index, ratio of CC50 for cytotoxicity against African green monkey Vero E6 to EC50 for antiviral activity against SARS-CoV-2 infected in African green monkey Vero E6 cells", "format": "toxicity, cell-based, Vero C1008", "details": "read-out: Ratio CC50/EC50"}, "[10]": {"test_system": "SARS-CoV-2", "assay": "Antiviral activity against SARS-CoV-2 infected in African green monkey Vero E6 cells assessed as inhibition of viral replication incubated for 24 hrs by IFA assay", "format": "functional, organism-based", "details": "Severe acute respiratory syndrome coronavirus 2, Vero C1008, 24 h"}, "[11]": {"test_system": "Vero C1008", "assay": "Cytotoxicity against African green monkey Vero E6 cells assessed as reduction in cell viability measured after 48 hrs by CCK-8 assay", "format": "toxicity, cell-based", "details": "chlorocebus sabaeus, vero c1008, 48 h"}, "[12]": {"test_system": "SARS-CoV-2", "assay": "Antiviral activity against SARS-CoV-2 infected in African green monkey Vero E6 cells assessed as inhibition of viral replication at 5 uM incubated for 24 hrs by IFA assay relative to control", "format": "functional", "details": "Severe acute respiratory syndrome coronavirus 2, Vero C1008"}}}
{"compound": "O=C(Nc1ccc(C(F)(F)F)cc1)c1cc(Cl)cc(Cl)c1O", "values": [{"measurement": "inhibition at 1 µM", "setting": "[1]", "value": "< 10", "unit": "%"}]}
{"compound": "O=C(NC(=O)c1cc(Cl)ccc1O)c1ccc(C(F)(F)F)cc1", "values": [{"measurement": "inhibition at 1 µM", "setting": "[1]", "value": "< 10", "unit": "%"}]}
{"compound": "CC(C)C(=O)Oc1cc(F)c(Cl)cc1C(=O)Nc1ccc(OC(F)(F)F)cc1", "values": [{"measurement": "t1/2", "setting": "[2]", "value": 3.03, "unit": "h"}, {"measurement": "Cmax", "setting": "[3]", "value": 5175, "unit": "ng/mL"}, {"measurement": "F", "setting": "[4]", "value": 39.75, "unit": "%"}, {"measurement": "AUC", "setting": "[5]", "value": 17551, "unit": "ng·h/mL"}, {"measurement": "MRT", "setting": "[6]", "value": 5.52, "unit": "h"}, {"measurement": "solubility", "setting": "[7]", "value": 0.53, "unit": "µg/mL"}, {"measurement": "AUClast", "setting": "[8]", "value": 17393, "unit": "ng·h/mL"}]}
{"compound": "O=C(Nc1ccc(OC(F)(F)F)cc1)c1cc(Cl)ccc1O", "values": [{"measurement": "inhibition at 1 µM", "setting": "[1]", "value": 55, "unit": "%"}]}
{"compound": "CS(=O)(=O)Nc1ccc(NC(=O)c2cc(Cl)ccc2O)c(Cl)c1", "values": [{"measurement": "inhibition at 1 µM", "setting": "[1]", "value": "< 10", "unit": "%"}]}
{"compound": "CC(=O)Oc1cc(F)c(Cl)cc1C(=O)Nc1ccc(OC(F)(F)F)cc1", "values": [{"measurement": "t1/2", "setting": "[2]", "value": 3.57, "unit": "h"}, {"measurement": "Cmax", "setting": "[3]", "value": 4771, "unit": "ng/mL"}, {"measurement": "F", "setting": "[4]", "value": 37.61, "unit": "%"}, {"measurement": "AUC", "setting": "[5]", "value": 16726, "unit": "ng·h/mL"}, {"measurement": "MRT", "setting": "[6]", "value": 6.03, "unit": "h"}, {"measurement": "solubility", "setting": "[7]", "value": 0.71, "unit": "µg/mL"}, {"measurement": "AUClast", "setting": "[8]", "value": 16458, "unit": "ng·h/mL"}]}
{"compound": "O=C(Nc1ccc(SC(F)(F)F)cc1)c1cc(Cl)c(F)cc1O", "values": [{"measurement": "selectivity ratio", "setting": "[9]", "value": 1.63}, {"measurement": "EC50", "setting": "[10]", "value": 1610, "unit": "nM"}, {"measurement": "CC50", "setting": "[11]", "value": 2630, "unit": "nM"}, {"measurement": "inhibition at 1 µM", "setting": "[1]", "value": 87, "unit": "%"}]}
{"compound": "O=C(Nc1ccc(C(F)(F)F)cc1)c1cc(F)ccc1O", "values": [{"measurement": "selectivity ratio", "setting": "[9]", "value": 0.98}, {"measurement": "EC50", "setting": "[10]", "value": 1640, "unit": "nM"}, {"measurement": "CC50", "setting": "[11]", "value": 1610, "unit": "nM"}, {"measurement": "inhibition at 1 µM", "setting": "[1]", "value": 92, "unit": "%"}]}
{"compound": "CC(=O)Nc1ccc(NC(=O)c2cc(Cl)ccc2O)c(Cl)c1", "values": [{"measurement": "inhibition at 1 µM", "setting": "[1]", "value": "< 10", "unit": "%"}]}
{"compound": "O=C(Nc1ccc(C(F)(F)F)cc1Cl)c1cc(Cl)ccc1O", "values": [{"measurement": "inhibition at 1 µM", "setting": "[1]", "value": 79, "unit": "%"}]}
{"compound": "CC(=O)c1cc(Cl)cc(C(=O)Nc2ccc(C(F)(F)F)cc2)c1O", "values": [{"measurement": "inhibition at 1 µM", "setting": "[1]", "value": 50, "unit": "%"}]}
{"compound": "CCC(CC)COC(=O)[C@H](C)N[P@](=O)(OC[C@H]1O[C@@](C#N)(c2ccc3c(N)ncnn23)[C@H](O)[C@@H]1O)Oc1ccccc1", "values": [{"measurement": "inhibition at 5 µM", "setting": "[12]", "value": 99, "unit": "%"}, {"measurement": "inhibition at 1 µM", "setting": "[1]", "value": "< 10", "unit": "%"}]}
{"compound": "COc1ccc(Cl)cc1C(=O)Nc1ccc(C(F)(F)F)cc1", "values": [{"measurement": "inhibition at 1 µM", "setting": "[1]", "value": "< 10", "unit": "%"}]}
{"compound": "O=S(=O)(Nc1ccc(C(F)(F)F)cc1)c1cc(Cl)ccc1O", "values": [{"measurement": "inhibition at 1 µM", "setting": "[1]", "value": "< 10", "unit": "%"}]}
